Source: ChEMBL document CHEMBL3351639, “Fluorinated analogues of marsanidine, a highly α2-AR/imidazoline I1 binding site-selective hypotensive agent. Synthesis and biological activities” (Eur J Med Chem, 2014)

Assays:
Rattus norvegicus = assay: Hypertensive activity in anesthetized Wistar rat assessed as time required for maximal increase in mean arterial blood pressure at 0.1 mg/kg, iv measured during 60 mins post dose; assay type: organism-based; set-up: dose 0.1 mg/kg, route intravenous; details: in vivo, 1 h
Procedure, shortened: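 Male Wistar rats (200–290 g) anaesthetized with thiopental 70 mg/kg i.p., maintained at 30 µg/kg/min; body temperature 36–37 °C. Carotid catheter recorded MAP and HR; jugular catheter for infusion. After 40 min of saline/thiopental infusion (1.2 ml/h), 0.1 mg/kg given as i.v. bolus (time 0). Signals sampled at 100 Hz. Maximal change from time 0 over 60 min, and its time, recorded. Saline vehicle control; n = 4–5.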

Nischarin = Nischarin (Rattus norvegicus, UniProt Q4G017); assay: Displacement of […] from imidazoline I1 receptor in Sprague-Dawley rat kidney membranes after 45 mins by liquid scintillation counting; assay type: cell membranes, Membrane
[1] = target: T1, Adrenergic receptor alpha-2 (Rattus norvegicus, UniProt P22086+P19328+P22909); assay: Displacement of [3H]RX821002 from alpha2-adrenoceptor in Sprague-Dawley rat brain membranes after 45 mins by liquid scintillation counting; assay type: cell membranes, Membrane
T1 sequence (P22086 whole entry): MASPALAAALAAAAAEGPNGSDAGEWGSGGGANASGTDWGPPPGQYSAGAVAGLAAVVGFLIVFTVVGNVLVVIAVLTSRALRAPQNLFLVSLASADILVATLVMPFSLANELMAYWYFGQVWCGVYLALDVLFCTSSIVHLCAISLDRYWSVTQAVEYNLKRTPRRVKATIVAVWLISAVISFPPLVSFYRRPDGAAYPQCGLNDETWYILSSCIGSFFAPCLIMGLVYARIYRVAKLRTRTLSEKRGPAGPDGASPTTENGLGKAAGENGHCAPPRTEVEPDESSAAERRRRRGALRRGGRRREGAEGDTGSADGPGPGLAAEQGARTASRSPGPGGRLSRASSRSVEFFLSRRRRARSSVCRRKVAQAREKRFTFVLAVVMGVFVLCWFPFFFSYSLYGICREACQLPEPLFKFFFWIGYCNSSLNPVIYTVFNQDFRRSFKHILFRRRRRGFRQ
T1 sequence (P19328 whole entry): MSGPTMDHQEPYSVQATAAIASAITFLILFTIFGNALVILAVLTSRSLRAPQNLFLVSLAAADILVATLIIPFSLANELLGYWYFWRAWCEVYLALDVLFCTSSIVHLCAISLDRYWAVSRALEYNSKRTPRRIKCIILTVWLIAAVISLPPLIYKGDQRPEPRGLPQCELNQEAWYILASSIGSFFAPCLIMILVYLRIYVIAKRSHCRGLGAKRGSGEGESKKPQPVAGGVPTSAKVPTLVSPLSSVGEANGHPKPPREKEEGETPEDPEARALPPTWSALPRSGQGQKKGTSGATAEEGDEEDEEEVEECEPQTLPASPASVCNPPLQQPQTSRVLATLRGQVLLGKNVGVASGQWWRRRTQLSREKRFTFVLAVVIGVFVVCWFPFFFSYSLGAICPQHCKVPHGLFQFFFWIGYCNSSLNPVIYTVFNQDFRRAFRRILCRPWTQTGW
T1 sequence (P22909 whole entry): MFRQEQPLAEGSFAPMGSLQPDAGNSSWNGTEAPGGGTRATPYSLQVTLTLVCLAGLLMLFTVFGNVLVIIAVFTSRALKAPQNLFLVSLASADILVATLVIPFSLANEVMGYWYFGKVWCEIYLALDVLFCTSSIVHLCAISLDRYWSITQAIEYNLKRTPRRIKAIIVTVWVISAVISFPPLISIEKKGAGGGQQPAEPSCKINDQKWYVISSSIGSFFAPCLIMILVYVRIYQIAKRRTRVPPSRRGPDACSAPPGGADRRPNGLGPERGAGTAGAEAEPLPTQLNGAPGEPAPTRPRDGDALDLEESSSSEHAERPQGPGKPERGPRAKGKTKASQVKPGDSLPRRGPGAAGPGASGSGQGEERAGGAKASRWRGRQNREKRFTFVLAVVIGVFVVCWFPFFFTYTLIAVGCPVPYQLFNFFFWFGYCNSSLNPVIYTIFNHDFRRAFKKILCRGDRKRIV
Procedure, shortened: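 Crude P2 membranes from brains of male Sprague-Dawley rats (250–280 g), 0.2–0.3 mg protein. Radioligand 1 nM [3H]RX821002 (α2) or [3H]prazosin (α1); 11 concentrations of compound, 0.1 nM–100 µM. Non-specific binding: 10 µM rauwolscine (α2) or 10 µM phenylephrine (α1). Triplicate incubation, RT, 45 min. PEI-soaked glass-fibre filtration, then scintillation counting. Ki by Cheng-Prusoff; 3–4 experiments, or one for low-affinity compounds.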

[2] = target: T2, Alpha-2C adrenergic receptor (Homo sapiens, UniProt P18825); assay: Displacement of [3H]RS-79948-197 from human alpha2C adrenoceptor expressed in CHO-K1 cells after 45 mins by liquid scintillation counting; assay type: cell-based
T2 sequence (P18825 whole entry): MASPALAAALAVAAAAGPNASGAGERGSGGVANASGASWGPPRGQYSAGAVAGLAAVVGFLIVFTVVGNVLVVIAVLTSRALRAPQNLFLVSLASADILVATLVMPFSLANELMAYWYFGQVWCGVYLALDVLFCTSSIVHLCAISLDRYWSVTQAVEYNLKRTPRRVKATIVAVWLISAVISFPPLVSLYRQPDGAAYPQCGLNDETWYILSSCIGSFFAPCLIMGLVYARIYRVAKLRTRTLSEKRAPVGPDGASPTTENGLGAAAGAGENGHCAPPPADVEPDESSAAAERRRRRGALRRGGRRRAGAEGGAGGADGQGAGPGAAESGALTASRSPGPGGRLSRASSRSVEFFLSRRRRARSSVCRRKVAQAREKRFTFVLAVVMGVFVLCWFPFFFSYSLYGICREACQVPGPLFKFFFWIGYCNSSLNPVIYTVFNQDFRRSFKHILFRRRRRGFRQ
Procedure, shortened: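 Membranes from CHO-K1 cells stably expressing each human α2-AR subtype (6–10 µg protein). Used 0.2 nM [3H]RS-79948-197 and 8 serial dilutions of competitor in 50 mM potassium phosphate, pH 7.4. Non-specific binding defined with 100 µM oxymetazoline. Filtration, then scintillation counting. Run in duplicate, at least 3 repeats. One-site nonlinear fit; IC50 converted to Ki by Cheng-Prusoff.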

Sequence of Nischarin (Q4G017 whole entry): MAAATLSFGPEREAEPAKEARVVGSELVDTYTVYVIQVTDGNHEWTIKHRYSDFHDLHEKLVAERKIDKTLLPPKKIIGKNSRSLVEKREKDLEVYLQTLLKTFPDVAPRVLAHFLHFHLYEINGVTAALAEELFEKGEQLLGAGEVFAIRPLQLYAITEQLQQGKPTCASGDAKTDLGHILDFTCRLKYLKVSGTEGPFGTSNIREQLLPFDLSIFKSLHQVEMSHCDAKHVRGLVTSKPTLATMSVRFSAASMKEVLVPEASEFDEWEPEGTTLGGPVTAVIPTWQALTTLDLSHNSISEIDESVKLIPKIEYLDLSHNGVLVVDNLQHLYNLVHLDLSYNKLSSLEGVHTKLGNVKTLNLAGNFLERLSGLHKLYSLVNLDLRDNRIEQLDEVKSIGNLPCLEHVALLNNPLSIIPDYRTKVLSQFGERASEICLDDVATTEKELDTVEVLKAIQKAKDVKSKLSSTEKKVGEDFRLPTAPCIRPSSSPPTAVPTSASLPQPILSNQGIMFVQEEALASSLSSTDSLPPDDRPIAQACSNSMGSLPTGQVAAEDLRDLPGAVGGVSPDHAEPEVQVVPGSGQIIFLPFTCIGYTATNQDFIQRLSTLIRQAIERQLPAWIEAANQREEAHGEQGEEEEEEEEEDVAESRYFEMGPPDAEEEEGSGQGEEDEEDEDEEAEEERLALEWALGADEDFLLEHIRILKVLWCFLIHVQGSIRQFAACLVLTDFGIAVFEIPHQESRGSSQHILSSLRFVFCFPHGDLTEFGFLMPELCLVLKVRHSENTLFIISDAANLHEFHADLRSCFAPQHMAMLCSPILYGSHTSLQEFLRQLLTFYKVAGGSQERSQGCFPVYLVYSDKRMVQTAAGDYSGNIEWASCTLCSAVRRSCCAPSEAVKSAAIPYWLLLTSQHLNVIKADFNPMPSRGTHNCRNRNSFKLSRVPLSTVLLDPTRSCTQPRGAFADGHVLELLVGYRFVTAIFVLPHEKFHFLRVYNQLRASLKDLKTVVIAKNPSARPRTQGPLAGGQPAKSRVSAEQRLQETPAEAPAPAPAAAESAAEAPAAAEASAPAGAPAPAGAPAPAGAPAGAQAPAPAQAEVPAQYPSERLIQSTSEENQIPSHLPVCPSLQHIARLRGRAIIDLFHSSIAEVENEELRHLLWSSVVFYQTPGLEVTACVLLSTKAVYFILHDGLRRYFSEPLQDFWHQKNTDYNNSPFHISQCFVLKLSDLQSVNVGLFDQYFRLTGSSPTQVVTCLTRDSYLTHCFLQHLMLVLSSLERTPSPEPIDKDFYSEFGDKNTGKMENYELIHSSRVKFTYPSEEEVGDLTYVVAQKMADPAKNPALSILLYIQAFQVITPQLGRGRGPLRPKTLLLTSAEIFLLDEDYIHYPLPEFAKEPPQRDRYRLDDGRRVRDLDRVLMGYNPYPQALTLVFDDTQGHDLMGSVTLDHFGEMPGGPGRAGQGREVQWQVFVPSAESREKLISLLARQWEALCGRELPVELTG

| SMILES | Time (Rattus norvegicus) | IC50 (Nischarin) | Ki [1] | Ki [2] |
| --- | --- | --- | --- | --- |
| Fc1ccc2cnn(CC3=NCCN3)c2c1 | 4 min | 33.5 µM | 29.73 nM |  |
| Fc1ccc2c(cnn2CC2=NCCN2)c1 | 2 min | 2.42 µM | 32.17 nM |  |
| Fc1ccc2c(cnn2N=C2NCCN2)c1 | 2 min | 0.0916 µM | 64.33 nM |  |
| Fc1cccc2cnn(N=C3NCCN3)c12 | 4 min | 7.74 µM | 30.97 nM | 1200 nM |
| Fc1ccc2cnn(N=C3NCCN3)c2c1 | 3 min | 20.7 µM | 26.2 nM | 600 nM |
